Screen size: about 360,000 compounds; about 890 (0.25%) were called active. This excerpt belongs to a sample that is enriched for actives. A number with no mark means an inactive call.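 How the source made its calls: active means inhibition at 20 µM, scaled per plate between control wells, above about 37% (limit read from the data); inactive means the rest.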

Tyrosine-protein phosphatase non-receptor type 5 (Homo sapiens), sequence (P54829 whole entry, looked up): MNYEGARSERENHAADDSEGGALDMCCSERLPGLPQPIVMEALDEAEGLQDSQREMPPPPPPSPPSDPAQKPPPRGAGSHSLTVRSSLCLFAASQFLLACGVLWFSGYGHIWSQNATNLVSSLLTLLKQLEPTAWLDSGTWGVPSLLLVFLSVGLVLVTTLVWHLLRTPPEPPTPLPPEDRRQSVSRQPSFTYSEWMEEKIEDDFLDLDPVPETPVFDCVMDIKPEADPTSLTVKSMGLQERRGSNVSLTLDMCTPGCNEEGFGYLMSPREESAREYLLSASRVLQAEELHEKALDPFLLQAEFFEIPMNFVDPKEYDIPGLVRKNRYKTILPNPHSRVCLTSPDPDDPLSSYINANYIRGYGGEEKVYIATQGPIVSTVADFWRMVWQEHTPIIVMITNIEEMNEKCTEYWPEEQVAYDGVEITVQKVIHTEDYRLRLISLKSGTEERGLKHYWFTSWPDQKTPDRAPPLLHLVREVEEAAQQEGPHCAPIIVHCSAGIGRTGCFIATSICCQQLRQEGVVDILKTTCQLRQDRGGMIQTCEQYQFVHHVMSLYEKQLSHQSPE

The assay concerns the target Tyrosine-protein phosphatase non-receptor type 5 (Homo sapiens) (UniProt P54829). In words: STEP phosphatase inhibitors, primary screen, biochemical, fluorescence intensity, uHTS (AID 588621).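 Further: 0% = DMSO with enzyme and substrate and 100% = substrate only without enzyme.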 Conditions: recombinant STEP, OMFP fluorogenic substrate, at 20 µM, active compounds read high. In a few lines: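 material = STEP tyrosine phosphatase | reagent = fluorogenic phosphatase substrate OMFP at 25 µM final | doses = single compound dose of 20 µM, 1% DMSO final | schedule = 20 min reaction, room temperature, in the dark | measured by = fluorescence, 480/540 nm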
On to `Cc1ccc(S(=O)(=O)NN=C2CC(C)(C)CC(=O)C2(C)C)cc1`, for which the inhibition is -2.2%. In the case of `C/C(=N\Nc1ccccc1)c1cccs1`, the inhibition was -1.1%. Regarding `Cc1c(CCC(=O)O)c(=O)oc2cc(OCc3ccc(Br)cc3)ccc12`, the inhibition was 5.4%. For the compound `N#Cc1c(-c2cccs2)nc(SCC(=O)c2ccc(Br)cc2)[nH]c1=O`, the inhibition was 78.8% (active). Then `Cc1ccnc(NS(=O)(=O)c2ccc(NC(=O)c3ccc(S(=O)(=O)N(C)C)cc3)cc2)n1`, with 10.2%; and `Cc1ccccc1C#CC1=CC(=O)CC(C)(C)C1`, with 0.4%; and `O=S1(=O)CSCS(=O)(=O)C1`, with 2.4%. Take `CCOc1ccc(C(=O)NCC(=O)N2CCN(c3ccc(C(F)(F)F)cn3)CC2)cc1`: the inhibition was -0.1%.

For `CCc1nc2oc3ccccc3c(=O)c2c(=O)n1Cc1ccc(OC)cc1`, the inhibition is 0.4%. Then `CC(Oc1ccc(Cl)cc1)c1ccnn1S(C)(=O)=O` (centres undefined), with -1.9%; and `CC(C)C1CC2=C(C(=O)OC(C)(C)O2)C(c2ccc(F)cc2)O1` (centres undefined), with 0%.

For `CN1CCN(C(=O)c2ccccc2NC(=O)COc2ccccc2Cl)CC1`, the inhibition is -2.4%. Then `COc1ccc(-c2c(-c3cc(OC)cc(OC)c3)n(C)c3ccc(-c4ccn[nH]4)cc23)cc1`, with -1.9%; and `O=C1CCC(C(=O)Nc2ccc(OC(F)F)cc2)N1` (centres undefined), with 1.3%; and `CCO[C@H]1OC(C(=O)N2CCCCCCC2)=C[C@@H](c2ccc(C(F)(F)F)cc2)[C@@H]1CCCO`, with 0.1%. In the case of `CCNC(=O)C1CCCN(C(=O)c2cc(F)ccc2C)CC1` (centres undefined) it was 1%; in that of `O=c1ccc2c(-c3ccccc3S(=O)(=O)O)c3ccc(O)c(O)c3oc-2c1O`, 96.8% (active); in that of `C/C(O)=C\c1nc(=O)c2c(C)cc(C)nc2n1-c1ccccc1`, 1.8%.

For the compound `Nc1c(Cl)cc(-c2csc(N3CCCC3c3nc4cc(Cl)c(Cl)cc4n3CCOCCO)n2)cc1Cl` (centres undefined), the inhibition was 36.9% (active). In the case of `OCc1n[nH]c(CO)n1` it was -3.3%; in that of `O=C(OCC(=O)N1CCCC1)c1ccc(Cl)nc1`, -2.6%; in that of `CSc1nnc(C2CCCN(CC(=O)Nc3ccccc3N3CCOCC3)C2)n1C(C)C` (centres undefined), 7.7%. In the case of `COc1ccc(CCNC(=O)Nc2ccc3c(c2)c(=O)n(C)n3C)cc1OC` it was 1.1%; in that of `CCCC(=O)N1CCC1(C)C(=O)NCc1ccc(C(C)C)cc1` (centres undefined), 1.5%; in that of `Cc1ccc(F)cc1NC(=O)N1CCCN(c2ccc(C(F)(F)F)cn2)CC1`, -0.3%. Then `Cc1cc(C(=O)N2CCN(c3ccccn3)CC2)c(C)o1`, with 39.4% (active); and `Cc1ccccc1NC(=O)C(C)OC(=O)CCC(=O)N(CC(C)C)c1c(N)n(CC(C)C)c(=O)[nH]c1=O` (centres undefined), with -1.1%; and `COC(=O)c1cc2occc2n1Cc1nc(-c2ccccc2C)oc1C`, with -0.6%. As to `CCCCOc1ccc(NC(=O)[C@@H]2CCCN2C(=O)C2CCN(S(=O)(=O)c3ccc(C)cc3)CC2)cc1`, the inhibition was -0.4%. In the case of `O=S(=O)(c1ccc(-c2ccno2)s1)N1CCCCC1` it was -0.2%; in that of `CC(C)NS(=O)(=O)c1ccc(OCC(=O)NC2CCCCCC2)cc1`, -0.6%; in that of `CCCCN(C)Cc1c(C)[nH]c2ccc(Cl)cc2c1=O`, -4.1%. `Cc1ccc(CNC(=O)CSc2nnc3c(n2)[nH]c2ccc(F)cc23)cc1`: the inhibition was 96.1% (active). In the case of `O=C(CCSCCc1ccccn1)Nc1nccs1` it was -2.2%.

For the compound `Cc1cccc(-n2c(N)c(C(=O)N3CCN(C)CC3)sc2=S)c1`, the inhibition was 90.4% (active).

With `CCc1cccc(NC(=S)N(CCN(C)C)C2CCN(C(C)C)CC2)c1`, the inhibition was 4.4%.

As to `O=C(Nc1ccc(N2CCCC2=O)cc1)c1cncc(Br)c1`, the inhibition was -0.3%. For the compound `CSCCC(NC(=O)COc1ccccc1)C(=O)N(C)CC(=O)Nc1ccc(C)cc1` (centres undefined), the inhibition is -3.9%. Then `COc1ccc(NS(=O)(=O)c2cccc3nsnc23)cc1Cl`, with -1.2%. Then `Cc1nc2ccc(NC(=S)N3CCC(C)CC3)cc2nc1C`, with 2.1%; and `Cc1c(C#N)c2ncn(CC#N)c(=O)c2n1-c1ccccc1`, with -3.8%; and `CC(C)Cc1ccc(C(C)C(=N)N)cc1` (centres undefined), with -2%. For `O=C(CCS(=O)(=O)c1ccc2c(c1)NC(=O)CS2)NCc1ccccc1Cl`, the inhibition is 1.6%.

For `O=C(N/N=C/c1ccccc1O)/C(=C/c1ccccc1)CCO`, the inhibition is 0.4%. Then `c1ccc(-c2ccnc3nc(-n4cccc4)nn23)cc1`, with -3.2%; and `Cc1ccccc1CC1(CO)CCCN(C(=O)c2cc(-c3ccccc3)no2)C1` (centres undefined), with 120% (active); and `CC(C)C(O)C1CCN(Cc2nc(Cc3ccccc3Cl)no2)CC1` (centres undefined), with -0.6%. For `OCCN1CCN(C(=S)c2ccc(-c3ccccc3)cc2)CC1`, the inhibition was 92.5% (active).

`Cc1cc(Cl)ccc1NC(=S)N1CCC(C(N)=O)(N2CCCCC2)CC1`: the inhibition was -1.3%.

As to `COc1ccccc1NC(=O)C(C)OC(=O)CC1CCCC1` (centres undefined), the inhibition is -2.3%. Regarding `COc1cc(OC)c(-n2cc(-c3ccc(Cl)cc3)[nH]c2=O)cc1Cl`, the inhibition is 0.7%.

For the compound `O=C1OCCC1=COCCCCOC=C1CCOC1=O`, the inhibition was 0.1%. Then `CCc1c(Nc2ccccc2Cl)nc(N)[nH]c1=O`, with -2.5%; and `CCOC(=O)CCc1c(C)c2ccc(OCc3nn[nH]n3)c(C)c2oc1=O`, with 2.9%.

For the origin of these results see PubChem BioAssay AID588621 (Sanford-Burnham Center for Chemical Genomics, 2011).
